{
  "source": "paper PMC4122542",
  "about": "(Journal of medicinal chemistry, 2008)",
  "key": {"RG2 cells [1]": {"tested_on": "RG2 cells", "experiment": "MTT cytotoxicity assay in wild-type cells", "format": "cell-based, Rat", "in_short": "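Non-transduced rat glioma RG2 cells were grown in DMEM with 10% FBS and 1% penicillin/streptomycin at 37 °C under 5% CO2, then seeded at 1.5 × 10^3 cells/well and incubated overnight. Test compound was applied at 0.001–1000 μmol/L in quadruplicate for 72 h at 37 °C. MTT (1 mg/mL) was added for 3 h, and formazan was dissolved in DMSO. A490 (650 nm reference) was blank-subtracted and growth expressed as % of untreated control.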"}, "[2]": {"conditions": "cited from earlier work"}, "RG2 cells [3]": {"tested_on": "RG2 cells", "experiment": "In vitro cell uptake of radiolabeled nucleosides in non-transduced control cells", "format": "cell-based, Rat", "conditions": "2 h incubation, % of total radioactivity per 10^6 cells, wild-type RG2 cells"}, "RG2TK+ cells": {"tested_on": "RG2TK+ cells", "experiment": "In vitro cell uptake of radiolabeled nucleosides in HSV1-tk expressing cells", "format": "cell-based, Rat", "conditions": "2 h incubation, % of total radioactivity per 10^6 cells"}, "[4]": {"conditions": "normal mice; cited from earlier work"}},
  "data": [
    {"smiles": "O=c1[nH]c(=O)n([C@@H]2O[C@H](CO)[C@@H](O)[C@@H]2F)cc1I", "note": "[FIAU]", "values": [
      {"measurement": "Cytotoxicity to RG2 cells (in words)", "setting": "RG2 cells [1]", "result": "moderately toxic to RG2 cells"},
      {"measurement": "Diffusion across the intact BBB", "setting": "[2]", "result": "does not diffuse across the intact BBB"}
    ]},
    {"smiles": "Nc1nc(O)c2ncn(COC(CO)CO)c2n1", "note": "[GCV, ganciclovir]", "values": [
      {"measurement": "Cytotoxicity to RG2 cells (in words)", "setting": "RG2 cells [1]", "result": "not active against RG2 cells"}
    ]},
    {"smiles": "O=c1[nH]c(=O)n([C@@H]2O[C@H](CO)[C@@H](O)[C@@H]2F)cc1CCCC[18F]", "note": "[[^18F]FFBuAU]", "values": [
      {"measurement": "% Uptake per 10^6 Cells, RG2", "setting": "RG2 cells [3]", "result": 0.66, "unit": "% per 10^6 cells"}
    ]},
    {"smiles": "O=c1[nH]c(=O)n([C@H]2C[C@H](O)[C@@H](CO)O2)cc1CCCCC[18F]", "note": "[[^18F]FPeDU]", "values": [
      {"measurement": "% Uptake per 10^6 Cells, RG2", "setting": "RG2 cells [3]", "result": 0.23, "unit": "% per 10^6 cells"}
    ]},
    {"smiles": "O=c1[nH]c(=O)n([C@H]2C[C@H](O)[C@@H](CO)O2)cc1CCC[18F]", "note": "[[^18F]FPrDU]", "values": [
      {"measurement": "% Uptake per 10^6 Cells, RG2TK+", "setting": "RG2TK+ cells", "result": 8.4, "unit": "% per 10^6 cells"}
    ]},
    {"smiles": "O=c1[nH]c(=O)n([C@@H]2O[C@H](CO)[C@@H](O)[C@@H]2F)cc1/C=C/[123I]", "note": "[[^123I]IVFAU]", "values": [
      {"measurement": "Brain uptake", "setting": "[4]", "result": "very low brain uptake"}
    ]},
    {"smiles": "O=c1[nH]c(=O)n([C@@H]2O[C@H](CO)[C@@H](O)[C@H]2F)cc1/C=C/[123I]", "note": "[[^123I]IVFRU]", "values": [
      {"measurement": "Brain uptake", "setting": "[4]", "result": "very low brain uptake"}
    ]},
    {"smiles": "O=c1[nH]c(=O)n([C@@H]2O[C@H](CO)[C@@H](O)[C@@H]2F)cc1[125I]", "note": "[[^125I]FIAU, 2′-fluoro-2′-deoxy-5-[^125I]iodo-1-β-D-arabinofuranosyluracil]", "values": [
      {"measurement": "% Uptake per 10^6 Cells, RG2", "setting": "RG2 cells [3]", "result": 3.44, "unit": "% per 10^6 cells"},
      {"measurement": "% Uptake per 10^6 Cells, RG2TK+", "setting": "RG2TK+ cells", "result": 29.4, "unit": "% per 10^6 cells"}
    ]}
  ]
}
